Results: ChEMBL document CHEMBL1208662, “Antimicrobial activity and a SAR study of some novel benzimidazole derivatives bearing hydrazone moiety” (Eur J Med Chem, 2010)
In brackets after ≈: the same amount, converted by molar mass.

Tests used:
Nakaseomyces glabratus = assay: Antimicrobial activity against Candida glabrata by broth microdilution method; format: functional
How it was run: (§1)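 Yeasts grown overnight at 35 ± 1 °C in Sabouraud dextrose broth. Tested by CLSI M7-A7 broth microdilution in Sabouraud dextrose broth, pH 7, two-fold serial dilutions 800 down to 1.5625 μg/mL of DMSO-dissolved compound. DMSO-only control. Inoculum matched to McFarland 0.5, final 0.5-2.5 × 10^5 cfu/mL. MIC is last well without growth, µg/mL. Duplicate readings. Ketoconazole reference.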

Candida tropicalis = assay: Antimicrobial activity against Candida tropicalis by broth microdilution method; format: functional; how it was run: as §1
Candida albicans = assay: Antimicrobial activity against Candida albicans by broth microdilution method; format: functional; how it was run: as §1
Staphylococcus aureus = assay: Antimicrobial activity against Staphylococcus aureus by broth microdilution method; format: functional
How it was run: (§2)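 CLSI M7-A7 broth microdilution, two-fold serial dilutions 800 down to 1.5625 μg/mL in Mueller–Hinton broth, pH 7. Compounds dissolved in DMSO; DMSO-only solvent control. Overnight cultures at 35 ± 1 °C, inoculum matched to McFarland 0.5, final 0.5-2.5 × 10^5 cfu/mL. MIC taken as last well without growth, µg/mL. Run twice. Chloramphenicol reference.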

Listeria monocytogenes = assay: Antimicrobial activity against Listeria monocytogenes by broth microdilution method; format: functional; how it was run: as §2
Proteus vulgaris = assay: Antimicrobial activity against Proteus vulgaris by broth microdilution method; format: functional; how it was run: as §2
Escherichia coli [1] = assay: Antimicrobial activity against Escherichia coli 35218 by broth microdilution method; format: functional; how it was run: as §2
Enterococcus faecalis = assay: Antimicrobial activity against Enterococcus faecalis by broth microdilution method; format: functional; how it was run: as §2
Escherichia coli [2] = assay: Antimicrobial activity against Escherichia coli 25922 by broth microdilution method; format: functional; how it was run: as §2
Pseudomonas aeruginosa = assay: Antimicrobial activity against Pseudomonas aeruginosa by broth microdilution method; format: functional; how it was run: as §2
Salmonella typhimurium = assay: Antimicrobial activity against Salmonella Typhimurium by broth microdilution method; format: functional, Salmonella enterica subsp. enterica serovar Typhimurium; settings: Salmonella enterica; how it was run: as §2
Bacillus subtilis = assay: Antimicrobial activity against Bacillus subtilis by broth microdilution method; format: functional; how it was run: as §2
Klebsiella pneumoniae = assay: Antimicrobial activity against Klebsiella pneumoniae by broth microdilution method; format: functional; how it was run: as §2
[3] = Toxicity in Artemia salina after 24 hrs; format: organism-based; settings: in vivo

MIC (Nakaseomyces glabratus) [µg/mL] | MIC (Candida tropicalis) [µg/mL] | MIC (Candida albicans) [µg/mL] | MIC (Staphylococcus aureus) [µg/mL] | MIC (Listeria monocytogenes) [µg/mL] | MIC (Proteus vulgaris) [µg/mL] | MIC (Escherichia coli [1]) [µg/mL] | MIC (Enterococcus faecalis) [µg/mL] | MIC (Escherichia coli [2]) [µg/mL] | MIC (Pseudomonas aeruginosa) [µg/mL] | MIC (Salmonella typhimurium) [µg/mL] | MIC (Bacillus subtilis) [µg/mL] | MIC (Klebsiella pneumoniae) [µg/mL] | SMILES | LC50 at 24 h [3] [µg/mL]
200 (≈ 520 µM) | 200 (≈ 520 µM) | 200 (≈ 520 µM) | 50 (≈ 130 µM) | 400 (≈ 1040 µM) | 100 (≈ 260 µM) | 50 (≈ 130 µM) | 50 (≈ 130 µM) | 200 (≈ 520 µM) | 100 (≈ 260 µM) | 25 (≈ 65 µM) | 50 (≈ 130 µM) | 50 (≈ 130 µM) | O=C(O)c1ccc(/C=N/NC(=O)c2ccc(-c3nc4ccccc4[nH]3)cc2)cc1 | 
50 (≈ 135 µM) | 50 (≈ 135 µM) | 100 (≈ 270 µM) | 25 (≈ 67.5 µM) | 200 (≈ 540 µM) | 50 (≈ 135 µM) | 25 (≈ 67.5 µM) | 12.5 (≈ 33.7 µM) | 50 (≈ 135 µM) | 25 (≈ 67.5 µM) | 6.25 (≈ 16.9 µM) | 25 (≈ 67.5 µM) | 25 (≈ 67.5 µM) | COc1ccc(/C=N/NC(=O)c2ccc(-c3nc4ccccc4[nH]3)cc2)cc1 | 
100 (≈ 279 µM) | 50 (≈ 140 µM) | 100 (≈ 279 µM) | 50 (≈ 140 µM) | 200 (≈ 558 µM) | 50 (≈ 140 µM) | 25 (≈ 69.8 µM) | 25 (≈ 69.8 µM) | 50 (≈ 140 µM) | 50 (≈ 140 µM) | 6.25 (≈ 17.4 µM) | 25 (≈ 69.8 µM) | 25 (≈ 69.8 µM) | O=C(N/N=C/c1ccc(F)cc1)c1ccc(-c2nc3ccccc3[nH]2)cc1 | 
100 (≈ 281 µM) | 100 (≈ 281 µM) | 100 (≈ 281 µM) | 50 (≈ 140 µM) | 400 (≈ 1120 µM) | 25 (≈ 70.1 µM) | 25 (≈ 70.1 µM) | 25 (≈ 70.1 µM) | 100 (≈ 281 µM) | 25 (≈ 70.1 µM) | 25 (≈ 70.1 µM) | 25 (≈ 70.1 µM) | 25 (≈ 70.1 µM) | O=C(N/N=C/c1ccc(O)cc1)c1ccc(-c2nc3ccccc3[nH]2)cc1 | 
100 (≈ 245 µM) | 50 (≈ 122 µM) | 100 (≈ 245 µM) | 25 (≈ 61.2 µM) | 200 (≈ 490 µM) | 50 (≈ 122 µM) | 25 (≈ 61.2 µM) | 12.5 (≈ 30.6 µM) | 100 (≈ 245 µM) | 50 (≈ 122 µM) | 12.5 (≈ 30.6 µM) | 50 (≈ 122 µM) | 25 (≈ 61.2 µM) | O=C(N/N=C/c1ccc(C(F)(F)F)cc1)c1ccc(-c2nc3ccccc3[nH]2)cc1 | 
50 (≈ 130 µM) | 100 (≈ 261 µM) | 100 (≈ 261 µM) | 50 (≈ 130 µM) | 200 (≈ 522 µM) | 50 (≈ 130 µM) | 25 (≈ 65.2 µM) | 25 (≈ 65.2 µM) | 100 (≈ 261 µM) | 25 (≈ 65.2 µM) | 25 (≈ 65.2 µM) | 25 (≈ 65.2 µM) | 50 (≈ 130 µM) | CN(C)c1ccc(/C=N/NC(=O)c2ccc(-c3nc4ccccc4[nH]3)cc2)cc1 | 
100 (≈ 259 µM) | 100 (≈ 259 µM) | 50 (≈ 130 µM) | 25 (≈ 64.9 µM) | 200 (≈ 519 µM) | 50 (≈ 130 µM) | 25 (≈ 64.9 µM) | 25 (≈ 64.9 µM) | 100 (≈ 259 µM) | 50 (≈ 130 µM) | 12.5 (≈ 32.4 µM) | 50 (≈ 130 µM) | 25 (≈ 64.9 µM) | O=C(N/N=C/c1ccc([N+](=O)[O-])cc1)c1ccc(-c2nc3ccccc3[nH]2)cc1 | 
100 (≈ 274 µM) | 50 (≈ 137 µM) | 100 (≈ 274 µM) | 25 (≈ 68.4 µM) | 200 (≈ 547 µM) | 50 (≈ 137 µM) | 25 (≈ 68.4 µM) | 12.5 (≈ 34.2 µM) | 100 (≈ 274 µM) | 50 (≈ 137 µM) | 12.5 (≈ 34.2 µM) | 50 (≈ 137 µM) | 12.5 (≈ 34.2 µM) | N#Cc1ccc(/C=N/NC(=O)c2ccc(-c3nc4ccccc4[nH]3)cc2)cc1 | 

The remaining lines, values behind:

SMILES | MIC (Nakaseomyces glabratus) [µg/mL] | MIC (Candida tropicalis) [µg/mL] | MIC (Candida albicans) [µg/mL] | MIC (Staphylococcus aureus) [µg/mL] | MIC (Listeria monocytogenes) [µg/mL] | MIC (Proteus vulgaris) [µg/mL] | MIC (Escherichia coli [1]) [µg/mL] | MIC (Enterococcus faecalis) [µg/mL] | MIC (Escherichia coli [2]) [µg/mL] | MIC (Pseudomonas aeruginosa) [µg/mL] | MIC (Salmonella typhimurium) [µg/mL] | MIC (Bacillus subtilis) [µg/mL] | MIC (Klebsiella pneumoniae) [µg/mL] | LC50 at 24 h [3] [µg/mL]
CC(=O)N1CCN(c2ccc(OCC3COC(Cn4ccnc4)(c4ccc(Cl)cc4Cl)O3)cc2)CC1 (configuration not stated) [KETOCONAZOLE] | 25 (≈ 47 µM) | 50 (≈ 94.1 µM) | 50 (≈ 94.1 µM) |  |  |  |  |  |  |  |  |  |  | 
Cc1ccc(/C=N/NC(=O)c2ccc(-c3nc4ccccc4[nH]3)cc2)cc1 | 100 (≈ 282 µM) | 100 (≈ 282 µM) | 100 (≈ 282 µM) | 25 (≈ 70.5 µM) | 200 (≈ 564 µM) | 25 (≈ 70.5 µM) | 25 (≈ 70.5 µM) | 12.5 (≈ 35.3 µM) | 100 (≈ 282 µM) | 50 (≈ 141 µM) | 6.25 (≈ 17.6 µM) | 50 (≈ 141 µM) | 12.5 (≈ 35.3 µM) | > 1000
O=C(N/N=C/c1ccccc1)c1ccc(-c2nc3ccccc3[nH]2)cc1 | 100 (≈ 294 µM) | 100 (≈ 294 µM) | 50 (≈ 147 µM) | 25 (≈ 73.4 µM) | 400 (≈ 1180 µM) | 50 (≈ 147 µM) | 25 (≈ 73.4 µM) | 12.5 (≈ 36.7 µM) | 100 (≈ 294 µM) | 25 (≈ 73.4 µM) | 12.5 (≈ 36.7 µM) | 25 (≈ 73.4 µM) | 25 (≈ 73.4 µM) | 
O=C(N/N=C/c1ccc(Cl)cc1)c1ccc(-c2nc3ccccc3[nH]2)cc1 | 50 (≈ 133 µM) | 50 (≈ 133 µM) | 50 (≈ 133 µM) | 12.5 (≈ 33.3 µM) | 100 (≈ 267 µM) | 25 (≈ 66.7 µM) | 25 (≈ 66.7 µM) | 12.5 (≈ 33.3 µM) | 100 (≈ 267 µM) | 25 (≈ 66.7 µM) | 6.25 (≈ 16.7 µM) | 25 (≈ 66.7 µM) | 12.5 (≈ 33.3 µM) | > 1000
O=C(N/N=C/c1ccc(Br)cc1)c1ccc(-c2nc3ccccc3[nH]2)cc1 | 100 (≈ 239 µM) | 50 (≈ 119 µM) | 100 (≈ 239 µM) | 25 (≈ 59.6 µM) | 200 (≈ 477 µM) | 25 (≈ 59.6 µM) | 25 (≈ 59.6 µM) | 12.5 (≈ 29.8 µM) | 50 (≈ 119 µM) | 25 (≈ 59.6 µM) | 12.5 (≈ 29.8 µM) | 25 (≈ 59.6 µM) | 12.5 (≈ 29.8 µM) | > 1000
O=C(N[C@H](CO)[C@H](O)c1ccc([N+](=O)[O-])cc1)C(Cl)Cl [CHLORAMPHENICOL] |  |  |  | 12.5 (≈ 38.7 µM) | 50 (≈ 155 µM) | 50 (≈ 155 µM) | 12.5 (≈ 38.7 µM) | 12.5 (≈ 38.7 µM) | 12.5 (≈ 38.7 µM) | 50 (≈ 155 µM) | 12.5 (≈ 38.7 µM) | 12.5 (≈ 38.7 µM) | 12.5 (≈ 38.7 µM) | 
